Each structure is given as a SMILES string. Calls of active or inactive are those of the source. No cut-off for these calls is given here.

The Kd is a measure of binding affinity in units of concentration.

Experiment [1] deals with Insulin-like growth factor 1 receptor (Homo sapiens, UniProt P08069). The experiment can be described thus: Binding affinity to IGF1R (unknown origin) assessed as dissociation constant by Ambit kinase binding assay.
For experiment [2], the system named is HeLa. Kind of experiment: Antiproliferative activity against human HeLa cells assessed as loss of clonal survival upto 10 uM incubated for 10 days by crystal violet staining based assay. It is filed as functional, cell-based. Particulars: time 10.0 day. In a few lines:
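Colony outgrowth: cells plated at 200 cells per 60-mm dish, exposed to compound or DMSO vehicle and stained with crystal violet after 10 days. HCT116 grown in McCoy's 5A; A549 and HeLa in DMEM; hTERT-RPE1 in DMEM/F-12. All media had 10% FBS and penicillin/streptomycin, 37°C, 5% CO2. Quantified from 3 independent experiments, mean + SD, Student's t test.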

The target of experiment [3] is Misshapen-like kinase 1 (Homo sapiens) (UniProt Q8N4C8). Kind of experiment: Inhibition of MINK (unknown origin) assessed as residual enzyme activity at 10 uM by Ambit kinase binding assay relative to control.
Experiment [4] deals with HeLa S3. Kind of experiment: Reversal of nocodazole-induced mitotic arrest in human HeLa S3 cells expressing histone H2B-GFP assessed as nuclear envelope reassembly at 10 uM measured for 20 to 60 mins by immunofluorescence analysis. It is filed as functional, cell-based. The note with it: time 20-60 min.
Experiment [5] concerns U2OS. Kind of experiment: Antiproliferative activity against human U2OS cells at 10 uM incubated for 4 days by Syto60 staining based assay. It is filed as functional, cell-based. The note with it: time 4.0 day. In a few lines:
(§1)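 Proliferation read by Syto60 nucleic acid stain fluorescence (excitation 635 nm, emission 695 nm) after treatment for up to 96 h. Each time point normalized to its DMSO control. Mean ± SD from 4 independent experiments. Cells kept at 37°C, 5% CO2 in 10% FBS-supplemented medium.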

For experiment [6], the system named is HeLa. The experiment can be described thus: Antiproliferative activity against human HeLa cells at 10 uM measured after 96 hrs in presence of Z-VAD-FMK by Syto60 staining based assay. It is filed as functional, cell-based.
Experiment [7] addresses Dual specificity protein kinase CLK4 (Homo sapiens) (UniProt Q9HAZ1). Kind of experiment: Inhibition of CLK4 (unknown origin) assessed as residual enzyme activity at 10 uM by Ambit kinase binding assay relative to control.
The subject of experiment [8] is HeLa S3. Kind of experiment: Effect on thymidine-treated human HeLa S3 cell populations after one cell doubling at 10 uM incubated for 4 hrs followed by thymidine release by immunofluorescence imaging analysis. It is filed as functional, cell-based.
The target of another experiment is Activated CDC42 kinase 1 (Homo sapiens, UniProt Q07912). The experiment can be described thus: Binding affinity to TNK2 (unknown origin) assessed as dissociation constant by Ambit kinase binding assay.
Experiment [9] has as its system U2OS. The experiment can be described thus: Effect on thymidine-treated human U2OS cell populations after one cell doubling at 10 uM incubated for 4 hrs followed by thymidine release by immunofluorescence imaging analysis. The experiment is classed as functional, cell-based.
The next experiment deals with Focal adhesion kinase 1 (Homo sapiens, UniProt Q05397). Kind of experiment: Binding affinity to FAK (unknown origin) assessed as dissociation constant by Ambit kinase binding assay.
Experiment [10] relates to U2OS. Kind of experiment: Reversal of paclitaxel-induced mitotic arrest in human U2OS cells assessed as Ser10 phosphorylated Histone H3-positive 4c population at 10 uM incubated for 16 hrs by flow cytometry (reference value: 25 %). It is filed as functional. (In general: A flow cytometer gives signals particle by particle.)
The target in experiment [11] is Aurora kinase B (Homo sapiens) (UniProt Q96GD4). Kind of experiment: Inhibition of Aurora B phosphorylation at Thr232 in human U2OS cells by Western blot analysis. It is filed as cell-based. The method in brief:
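Thymidine-released U2OS cells were treated with inhibitor or DMSO for 1 hr before mitotic entry, then with taxol (1 μM) plus MG132 (10 μM). Mitotic cells were collected by shake-off and immunoblotted for phospho-Aurora B (Thr232). Cyclin B served as the mitotic marker and the Mps1 mobility shift as autophosphorylation.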
Background: A western blot detects proteins with antibodies after separation by electrophoresis.

The subject of experiment [12] is U2OS. Kind of experiment: Reversal of paclitaxel-induced mitotic arrest in human U2OS cells assessed as accumulation of 4N phosphorylated Histone H3-negative cells incubated for 16 hrs by flow cytometry. It is filed as functional, cell-based. The note with it: dose 5-10 µM.
Experiment [13] concerns the target Myosin-IIIb (Homo sapiens) (UniProt Q8WXR4). The experiment can be described thus: Inhibition of MYO3B (unknown origin) assessed as residual enzyme activity at 10 uM by Ambit kinase binding assay relative to control.
Experiment [14] deals with HeLa S3. The experiment can be described thus: Effect on thymidine-treated human HeLa S3 cell populations after two cell doubling at 10 uM incubated for 4 hrs followed by thymidine release by immunofluorescence imaging analysis. The experiment is classed as functional, cell-based.
Experiment [15] concerns U2OS. The experiment can be described thus: Initiation of anaphase in human U2OS cells expressing histone H2B-GFP at 10 uM measured for 20 mins by fluorescence time-lapse microscopy (reference value: 10 %). It is filed as functional. The method in brief: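 U2OS H2B-GFP cells were given DMSO or inhibitor and imaged by fluorescence time-lapse at 37°C, 5% CO₂, one frame every 2 min. NEBD-to-anaphase time was scored for 100 cells per population and plotted as cumulative percentage initiating anaphase.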

Another experiment concerns UTRM10. Kind of experiment: Inhibition of hyperphosphorylation of LAP-tagged Mps1 M602Q mutant (unknown origin) expressed in UTRM10 cells (unknown origin) measured after 90 mins by immunoblot analysis. The experiment is classed as cell-based. The note with it: Homo sapiens.
For experiment [16], the system named is HCT-116. Kind of experiment: Antiproliferative activity against human HCT-116 with BAX-/- cells at 10 uM incubated for 4 days by Syto60 staining based assay. The experiment is classed as functional, cell-based. The note with it: time 4.0 day. In a few lines:
as §1

The target in experiment [17] is Cyclin-G-associated kinase (Homo sapiens, UniProt O14976). Kind of experiment: Binding affinity to GAK (unknown origin) assessed as dissociation constant by Ambit kinase binding assay.
The subject of experiment [18] is U2OS. The experiment can be described thus: Reversal of nocodazole-induced mitotic arrest in human U2OS cells assessed as accumulation of 4N phosphorylated Histone H3-negative cells incubated for 16 hrs by flow cytometry. It is filed as functional, cell-based. Particulars: dose 5-10 µM.
Experiment [19] addresses Dual specificity protein kinase CLK1 (Homo sapiens, UniProt P49759). The experiment can be described thus: Inhibition of CLK1 (unknown origin) assessed as residual enzyme activity at 10 uM by Ambit kinase binding assay relative to control.
In experiment [20] the test system is HCT-116. Kind of experiment: Antiproliferative activity against human HCT-116 with p53-/- cells at 10 uM incubated for 4 days by Syto60 staining based assay. It is filed as functional, cell-based. The note with it: time 4.0 day. In a few lines:
as §1

For experiment [21], the target named is Tyrosine-protein kinase Tec (Homo sapiens) (UniProt P42680). Kind of experiment: Inhibition of TEC (unknown origin) assessed as residual enzyme activity at 10 uM by Ambit kinase binding assay relative to control.
Experiment [22] addresses Serine/threonine-protein kinase 16 (Homo sapiens) (UniProt O75716). The experiment can be described thus: Inhibition of STK16 (unknown origin) assessed as residual enzyme activity at 10 uM by Ambit kinase binding assay relative to control.
In experiment [23] the target is TRAF2 and NCK-interacting protein kinase (Homo sapiens) (UniProt Q9UKE5). Kind of experiment: Inhibition of TNIK (unknown origin) assessed as residual enzyme activity at 10 uM by Ambit kinase binding assay relative to control.
Experiment [24] addresses BMP-2-inducible protein kinase (Homo sapiens) (UniProt Q9NSY1). Kind of experiment: Inhibition of BIKE (unknown origin) assessed as residual enzyme activity at 10 uM by Ambit kinase binding assay relative to control.
Experiment [25] concerns the target SRSF protein kinase 3 (Homo sapiens) (UniProt Q9UPE1). Kind of experiment: Inhibition of SRPK3 (unknown origin) assessed as residual enzyme activity at 10 uM by Ambit kinase binding assay relative to control.
Experiment [26] deals with Serine/threonine-protein kinase 38-like (Homo sapiens) (UniProt Q9Y2H1). The experiment can be described thus: Inhibition of NDR2 (unknown origin) assessed as residual enzyme activity at 10 uM by Ambit kinase binding assay relative to control.
Experiment [27] concerns the target Serine/threonine-protein kinase 24 (Homo sapiens) (UniProt Q9Y6E0). The experiment can be described thus: Inhibition of MST3 (unknown origin) assessed as residual enzyme activity at 10 uM by Ambit kinase binding assay relative to control.

Chain of Tyrosine-protein kinase Tec (Homo sapiens) (P42680 whole entry): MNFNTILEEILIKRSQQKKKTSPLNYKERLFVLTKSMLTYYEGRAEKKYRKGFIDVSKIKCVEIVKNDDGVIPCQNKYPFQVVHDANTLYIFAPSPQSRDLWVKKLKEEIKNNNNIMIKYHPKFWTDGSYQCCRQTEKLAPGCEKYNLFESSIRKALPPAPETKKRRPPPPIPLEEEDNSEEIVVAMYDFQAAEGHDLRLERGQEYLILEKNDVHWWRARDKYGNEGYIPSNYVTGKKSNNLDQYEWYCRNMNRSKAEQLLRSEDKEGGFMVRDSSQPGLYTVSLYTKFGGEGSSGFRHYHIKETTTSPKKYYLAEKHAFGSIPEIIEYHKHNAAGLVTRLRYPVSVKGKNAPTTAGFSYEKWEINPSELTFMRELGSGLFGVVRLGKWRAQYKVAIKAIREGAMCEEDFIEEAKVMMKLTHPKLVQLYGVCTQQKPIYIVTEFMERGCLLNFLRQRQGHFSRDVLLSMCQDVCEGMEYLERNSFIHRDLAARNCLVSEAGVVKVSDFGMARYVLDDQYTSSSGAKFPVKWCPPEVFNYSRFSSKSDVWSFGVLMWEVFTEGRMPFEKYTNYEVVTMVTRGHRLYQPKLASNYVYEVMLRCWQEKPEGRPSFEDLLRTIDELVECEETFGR
Chain of Insulin-like growth factor 1 receptor (P08069 31-736 limits assumed): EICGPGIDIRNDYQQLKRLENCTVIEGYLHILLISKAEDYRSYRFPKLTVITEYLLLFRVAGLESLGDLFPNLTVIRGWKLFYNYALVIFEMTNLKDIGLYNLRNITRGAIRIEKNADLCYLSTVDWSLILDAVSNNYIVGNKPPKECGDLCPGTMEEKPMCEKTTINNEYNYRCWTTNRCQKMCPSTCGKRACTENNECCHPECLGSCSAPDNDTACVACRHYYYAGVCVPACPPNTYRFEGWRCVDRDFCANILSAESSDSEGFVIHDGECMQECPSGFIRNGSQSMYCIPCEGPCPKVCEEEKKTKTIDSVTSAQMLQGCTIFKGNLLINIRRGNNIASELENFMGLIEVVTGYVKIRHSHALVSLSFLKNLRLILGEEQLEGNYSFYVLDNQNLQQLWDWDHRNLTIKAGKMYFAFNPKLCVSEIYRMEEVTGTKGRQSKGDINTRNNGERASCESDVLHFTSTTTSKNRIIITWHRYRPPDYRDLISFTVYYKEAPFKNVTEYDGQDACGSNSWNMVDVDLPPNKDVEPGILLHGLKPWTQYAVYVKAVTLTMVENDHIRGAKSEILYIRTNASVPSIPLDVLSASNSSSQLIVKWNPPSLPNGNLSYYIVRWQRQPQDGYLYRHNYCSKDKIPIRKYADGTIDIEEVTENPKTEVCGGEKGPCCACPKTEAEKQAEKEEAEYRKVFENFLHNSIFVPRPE
Chain of Insulin-like growth factor 1 receptor (P08069 741-1367 limits assumed): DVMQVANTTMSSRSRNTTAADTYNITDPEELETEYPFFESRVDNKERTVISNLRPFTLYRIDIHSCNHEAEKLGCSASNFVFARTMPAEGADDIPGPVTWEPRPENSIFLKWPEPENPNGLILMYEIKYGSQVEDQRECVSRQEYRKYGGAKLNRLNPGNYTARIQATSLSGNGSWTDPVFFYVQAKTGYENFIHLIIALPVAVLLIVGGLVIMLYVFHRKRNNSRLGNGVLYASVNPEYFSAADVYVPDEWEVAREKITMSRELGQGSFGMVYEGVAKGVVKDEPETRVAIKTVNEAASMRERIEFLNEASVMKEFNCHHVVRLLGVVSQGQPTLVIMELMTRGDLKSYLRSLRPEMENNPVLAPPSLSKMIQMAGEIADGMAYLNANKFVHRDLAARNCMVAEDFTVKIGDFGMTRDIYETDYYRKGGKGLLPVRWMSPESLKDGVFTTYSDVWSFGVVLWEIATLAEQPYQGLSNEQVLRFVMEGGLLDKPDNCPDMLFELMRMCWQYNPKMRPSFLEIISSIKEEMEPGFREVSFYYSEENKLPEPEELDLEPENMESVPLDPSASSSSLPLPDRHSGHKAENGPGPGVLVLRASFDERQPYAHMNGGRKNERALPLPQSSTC
Chain of TRAF2 and NCK-interacting protein kinase (Homo sapiens) (Q9UKE5 whole entry, looked up): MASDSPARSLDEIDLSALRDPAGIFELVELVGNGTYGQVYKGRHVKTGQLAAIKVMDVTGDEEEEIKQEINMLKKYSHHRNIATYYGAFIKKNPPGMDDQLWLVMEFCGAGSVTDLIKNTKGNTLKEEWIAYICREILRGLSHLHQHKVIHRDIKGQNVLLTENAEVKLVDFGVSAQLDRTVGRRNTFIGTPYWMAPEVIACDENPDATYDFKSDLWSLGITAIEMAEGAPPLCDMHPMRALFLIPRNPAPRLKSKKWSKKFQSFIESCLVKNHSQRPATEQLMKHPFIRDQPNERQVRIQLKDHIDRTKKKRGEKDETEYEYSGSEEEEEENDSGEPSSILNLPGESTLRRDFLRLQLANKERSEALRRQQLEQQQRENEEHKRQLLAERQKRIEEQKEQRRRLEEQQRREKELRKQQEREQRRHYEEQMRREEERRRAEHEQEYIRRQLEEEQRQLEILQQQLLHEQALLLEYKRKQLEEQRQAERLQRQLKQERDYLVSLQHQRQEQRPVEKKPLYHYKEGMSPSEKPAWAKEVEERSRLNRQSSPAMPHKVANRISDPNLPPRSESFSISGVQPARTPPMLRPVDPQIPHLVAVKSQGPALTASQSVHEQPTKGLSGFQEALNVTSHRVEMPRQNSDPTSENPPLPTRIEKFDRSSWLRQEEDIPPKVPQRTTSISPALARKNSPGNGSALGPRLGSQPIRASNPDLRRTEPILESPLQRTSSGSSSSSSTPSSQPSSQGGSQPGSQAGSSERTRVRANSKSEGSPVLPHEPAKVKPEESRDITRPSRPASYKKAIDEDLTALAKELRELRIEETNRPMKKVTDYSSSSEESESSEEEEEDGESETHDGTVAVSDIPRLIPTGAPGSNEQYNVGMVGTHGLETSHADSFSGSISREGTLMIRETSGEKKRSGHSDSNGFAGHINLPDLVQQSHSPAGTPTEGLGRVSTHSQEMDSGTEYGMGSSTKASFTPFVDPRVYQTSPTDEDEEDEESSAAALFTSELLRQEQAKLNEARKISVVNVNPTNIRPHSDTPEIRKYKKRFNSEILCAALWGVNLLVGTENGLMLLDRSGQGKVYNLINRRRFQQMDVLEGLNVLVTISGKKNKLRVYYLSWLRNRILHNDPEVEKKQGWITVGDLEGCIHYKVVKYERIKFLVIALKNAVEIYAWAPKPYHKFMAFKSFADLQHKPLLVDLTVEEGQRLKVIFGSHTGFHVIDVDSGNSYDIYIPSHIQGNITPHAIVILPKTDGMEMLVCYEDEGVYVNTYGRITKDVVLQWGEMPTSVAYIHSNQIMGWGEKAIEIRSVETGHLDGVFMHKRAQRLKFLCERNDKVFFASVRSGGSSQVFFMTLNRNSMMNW
Chain of Serine/threonine-protein kinase 38-like (Homo sapiens) (Q9Y2H1 2-464 limits assumed): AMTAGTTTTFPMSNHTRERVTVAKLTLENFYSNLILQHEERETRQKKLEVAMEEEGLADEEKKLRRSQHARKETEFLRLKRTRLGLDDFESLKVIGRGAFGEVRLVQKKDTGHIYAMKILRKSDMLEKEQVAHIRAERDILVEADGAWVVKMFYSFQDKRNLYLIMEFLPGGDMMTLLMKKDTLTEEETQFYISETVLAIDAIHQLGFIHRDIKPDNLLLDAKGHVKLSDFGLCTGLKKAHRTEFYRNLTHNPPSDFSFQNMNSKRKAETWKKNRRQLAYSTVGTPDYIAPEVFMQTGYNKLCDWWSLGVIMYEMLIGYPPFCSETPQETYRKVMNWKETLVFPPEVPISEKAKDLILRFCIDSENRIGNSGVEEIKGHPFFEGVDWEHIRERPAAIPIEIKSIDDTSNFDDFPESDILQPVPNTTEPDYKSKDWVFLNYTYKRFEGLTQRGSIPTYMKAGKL
Chain of BMP-2-inducible protein kinase (Homo sapiens) (Q9NSY1 whole entry, looked up): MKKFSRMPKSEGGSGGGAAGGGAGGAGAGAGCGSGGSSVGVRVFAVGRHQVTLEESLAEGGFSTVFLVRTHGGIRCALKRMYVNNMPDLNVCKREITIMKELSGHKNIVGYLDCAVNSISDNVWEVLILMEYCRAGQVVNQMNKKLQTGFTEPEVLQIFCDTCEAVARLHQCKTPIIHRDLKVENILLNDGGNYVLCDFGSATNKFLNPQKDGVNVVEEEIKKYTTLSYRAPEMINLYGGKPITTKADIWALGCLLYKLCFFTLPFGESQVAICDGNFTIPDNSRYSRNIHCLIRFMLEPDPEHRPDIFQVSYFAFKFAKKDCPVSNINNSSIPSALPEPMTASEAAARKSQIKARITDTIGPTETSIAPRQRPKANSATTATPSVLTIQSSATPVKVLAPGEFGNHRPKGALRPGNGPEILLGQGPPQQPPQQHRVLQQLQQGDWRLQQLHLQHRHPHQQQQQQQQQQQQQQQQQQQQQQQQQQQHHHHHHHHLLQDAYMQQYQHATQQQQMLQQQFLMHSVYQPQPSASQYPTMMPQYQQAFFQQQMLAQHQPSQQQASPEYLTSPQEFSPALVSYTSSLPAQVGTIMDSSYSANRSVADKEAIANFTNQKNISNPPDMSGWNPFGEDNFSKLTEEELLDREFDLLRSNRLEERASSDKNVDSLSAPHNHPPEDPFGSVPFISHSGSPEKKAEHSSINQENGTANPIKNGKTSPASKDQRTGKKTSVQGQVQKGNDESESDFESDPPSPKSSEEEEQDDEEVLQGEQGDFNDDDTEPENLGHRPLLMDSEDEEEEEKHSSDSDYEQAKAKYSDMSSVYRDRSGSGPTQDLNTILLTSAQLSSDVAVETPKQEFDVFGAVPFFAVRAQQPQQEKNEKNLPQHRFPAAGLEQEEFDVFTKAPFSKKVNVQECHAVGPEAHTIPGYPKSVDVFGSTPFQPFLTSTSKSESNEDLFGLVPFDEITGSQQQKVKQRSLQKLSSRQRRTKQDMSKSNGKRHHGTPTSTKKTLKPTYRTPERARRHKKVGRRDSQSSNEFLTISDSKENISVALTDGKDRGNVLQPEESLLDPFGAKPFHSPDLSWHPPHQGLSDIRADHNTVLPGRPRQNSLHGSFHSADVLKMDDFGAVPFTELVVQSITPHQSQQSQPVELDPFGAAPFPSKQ

`COc1cc(N2CCC(O)CC2)ccc1Nc1cc(Nc2ccccc2S(=O)(=O)C(C)C)c2cc[nH]c2n1`: the dissociation constant Kd in [1] was 750 nM; at Activated CDC42 kinase 1 it was 3100 nM; on Focal adhesion kinase 1 it was 440 nM; in experiment [17], 1100 nM. Besides, the result with HeLa [2], in the experiment on HeLa S3 [4], in the experiment with U2OS [5], in the experiment on HeLa [6], in the experiment on HCT-116 [16] and with HCT-116 [20] was Active. In addition, the Activity was 34% in experiment [3]; 18% in [7]; 1% in the experiment on U2OS [10]; “Dose-Dependent Effect” in the experiment on U2OS [12]; 28% in experiment [13]; around 100% with U2OS [15]. Further, the Activity result in the experiment with U2OS [18] was “Dose-Dependent Effect”; in experiment [19], 17%. Also, the result in the experiment with HeLa S3 [8], with U2OS [9] and with HeLa S3 [14] was inactive. Also, the inhibition entry in experiment [11] was “Active”. Further, the inhibition entry in the experiment on UTRM10 is “inactive”.
With `O=C1c2ccccc2-c2n[nH]c3cccc1c23`, the Activity in experiment [21] is 28%; in experiment [22], 1.4%; in experiment [23] it was 18%; in [24], 0.6%; in experiment [25] it was 32%; in [26], 28%. For the same compound, the Activity in [27] was 1.8%.

These data come from ChEMBL document CHEMBL5705891, “Small-molecule kinase inhibitors provide insight into Mps1 cell cycle function” (Nat Chem Biol, 2010).
